The values below come from paper PMC7580710 (Pharmacology Research & Perspectives, 2020).

Peptide text beside a SMILES is read from it. * marks the point of attachment. Lauroyl = CCCCCCCCCCCC(=O)*

Series [1] is described as follows: Plasma pharmacokinetics after intravenous. To be noted: rat, 2.5 mg i.v., plasma sampled for 3 days. The format is in vivo, Sprague Dawley rats. Put shortly:
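Adult male Sprague Dawley rats (350-400 g) under isoflurane (5% induction, 1%-3% maintenance) got one internal jugular injection. Blood was taken by terminal cardiac puncture from 0 to 72 h (N = 3 per time) and plasma separated cold. Levels were measured in duplicate by LC-MS/MS after protein precipitation with analog internal standard (curve 1.0-500 ng/mL). Data were fitted with a three-compartment naïve-pooled model, extended least-squares, variance-weighted.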

Another series in a line: Urinary excretion. The format is in vivo, Sprague Dawley rats. To be noted: rat, i.v., urine from bladder.
For series [2] the following is noted: cited from earlier work.
For series [3] the following is noted: 3 hours, or 1, 2, 3, and 7 days after injection; cited from earlier work.

As for `CCCCCCCCCCCC(=O)NCCCC[C@H](NC(=O)[C@@H](NC(=O)[C@@H](NC(=O)[C@H](C)NC(=O)[C@H](C)NC(=O)[C@H](CCCCN)NC(=O)[C@H](CCCCN)NC(=O)[C@H](CS)NC(=O)[C@H](CCCCN)NC(=O)[C@@H]1CCCN1C(=O)[C@H](CC(C)C)NC(=O)[C@@H](NC(=O)[C@H](Cc1c[nH]c2ccccc12)NC(=O)[C@H](CC(C)C)NC(=O)[C@@H](N)CCCCN)C(C)C)C(C)C)C(C)C)C(N)=O` [collagen‐targeted PA] (H-KLWVLPKCKKAAVVK(Lauroyl)-NH2), the “observed terminal half-life (not to be interpreted as elimination half-life)” value in series [1] came to 42.6 h. For the same compound, the “presence of the target peptide in urine by LC-MS/MS” value in the series “Urinary excretion” is “did not show the presence of the target peptide”. The “CAC for this fiber” value in series [2] is reported as “below 1 µM”. In series [2] (collagen-targeted PA with Alexa Fluor 546, nanofibers at neutral pH), the “critical aggregation concentration (CAC)” value is on record as < 300 nM. For the same compound, in series [3], the “liver function profiles, coagulation panel, or chemistry panel” value is “no change”.
